Experimental data from different studies.
Protocols differ between the studies behind these lines. ≈ marks a conversion by molar mass, not a printed value.
Organism: Lodderomyces parapsilosis
Effect on: microbial growth

SMILES | assay | test system | setting | measurement | result
CCCCCCCCCCCCCCN1CCN(CC(O)(Cn2cncn2)c2ccc(F)cc2F)CC1 (stereo not shown) | broth dilution | ATCC22019 | 48 h | MIC | > 31.3 µg/mL
CC(=O)N1CCN(c2ccc(OCC3COC(Cn4ccnc4)(c4ccc(Cl)cc4Cl)O3)cc2)CC1 (stereo not shown) | – | – | – | MIC90 | 0.125 µg/mL (≈ 0.235 µM)
C[C@@H]1[C@H](O)[C@@H](C)/C=C/C=C/C=C/C=C/C=C/C=C/C=C/[C@H](O[C@@H]2O[C@H](C)[C@@H](O)[C@H](N)[C@@H]2O)C[C@@H]2O[C@](O)(C[C@@H](O)C[C@@H](O)[C@H](O)CC[C@@H](O)C[C@@H](O)CC(=O)O[C@H]1C)C[C@H](O)[C@H]2C(=O)O | broth dilution | – | – | MIC | 0.25 µg/mL (≈ 0.271 µM)
C[C@@H](c1ncncc1F)[C@](O)(Cn1cncn1)c1ccc(F)cc1F | – | – | – | MIC90 | 0.016 µg/mL (≈ 0.0458 µM)
OC(Cn1cncn1)(Cn1cncn1)c1ccc(F)cc1F | broth dilution | – | 24 h | MIC90 | 0.5 µg/mL (≈ 1.63 µM)
O=C1/C(=C/c2cc(O)c(O)c(O)c2)Oc2cccc(O)c21 | broth dilution | – | – | MIC | 16 µg/mL (≈ 55.9 µM)
CCCCCCCCCCCCCN1CCNCC1 | broth dilution | ATCC22019 | 48 h | MIC | 1.95 µg/mL (≈ 7.26 µM)
CC(=O)c1ccc(-c2ccc3oc(C(=O)c4cc(O)c(O)c(O)c4)cc3c2)cc1 | broth dilution | – | – | MIC | 2 to 4 µg/mL (≈ 5.15 to 10.3 µM)
CCCCCCCCCCN1CCN(CC(O)(Cn2cncn2)c2ccc(F)cc2F)CC1 (stereo not shown) | broth dilution | ATCC22019 | 48 h | MIC | 0.015 µg/mL (≈ 0.0324 µM)
C[C@@H]1[C@H](O)[C@@H](C)/C=C/C=C/C=C/C=C/C=C/C=C/C=C/[C@H](O[C@@H]2O[C@H](C)[C@@H](O)[C@H](N)[C@@H]2O)C[C@@H]2O[C@](O)(C[C@@H](O)C[C@@H](O)[C@H](O)CC[C@@H](O)C[C@@H](O)CC(=O)O[C@H]1C)C[C@H](O)[C@H]2C(=O)O | – | – | – | MIC90 | 0.125 µg/mL (≈ 0.135 µM)
